≈ marks a conversion by molar mass, not a printed value. Calls of active or inactive are those of the source. The calls are words filed in the database; no cut-off is given here.
Assays:
Staphylococcus aureus [1] = experiment: Antibacterial activity against Staphylococcus aureus ATCC 6538P assessed as diameter of zone inhibition measured after 18 hrs by CLSI disc diffusion method; type: functional
Outline: (§1)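 Disc diffusion on Mueller-Hinton II agar. Compounds dissolved in DMSO. Strains stored at -80 °C and subcultured twice on tryptic soy agar before testing. Inhibition zones read after 35 °C, 18 h.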

Serratia marcescens [2] = experiment: Antibacterial activity against Serratia marcescens ATCC 13880 measured after 18 hrs by CLSI broth dilution method; type: functional; details: ATCC 13880, 18 h
Outline: (§2)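 Broth MIC in Mueller-Hinton II broth following CLSI, compounds dissolved in DMSO. Strains subcultured twice on tryptic soy agar before testing. Growth read after 35 °C, 18 h.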

Candida tropicalis = experiment: Antifungal activity against Candida tropicalis IBA 171 assessed as diameter of zone inhibition incubated for 24 hrs by CLSI disc diffusion method; type: functional
Outline: (§3)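 Yeast disc diffusion on Mueller-Hinton agar supplemented with 2% glucose and 0.5 mg/L methylene blue. Compounds in DMSO. Yeasts subcultured on Sabouraud dextrose agar before testing. Zones read after 35 °C, 24 h.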

Pichia kudriavzevii = experiment: Antifungal activity against Candida krusei ATCC 6258 assessed as diameter of zone inhibition incubated for 24 hrs by CLSI disc diffusion method; type: functional; outline: as §3
Saccharomyces cerevisiae = experiment: Antifungal activity against Saccharomyces cerevisiae ATCC 9763 diameter of zone inhibition incubated for 24 hrs by CLSI disc diffusion method; type: functional
Outline: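 Disc-diffusion run on Mueller-Hinton II agar with 2% glucose and 0.5 mg/L methylene blue, using compounds in DMSO. Yeast was precultured on Sabouraud dextrose agar (24–48 h, 30 °C). Zones read after 24 h at 35 °C.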

[3] = test system: Staphylococcus epidermidis; experiment: Antibacterial activity against Staphylococcus epidermidis ATCC 12228 measured after 18 hrs by CLSI broth dilution method; type: functional; details: ATCC 12228, 18 h; outline: as §2
Staphylococcus aureus [4] = experiment: Bactericidal activity against Staphylococcus aureus ATCC 6538P measured after 18 hrs by CLSI broth dilution method; type: functional
Outline: (§4)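 Strains stored at -80 °C and subcultured twice on tryptic soy agar before testing. Compounds dissolved in DMSO. […] MBC then determined per CLSI recommendations.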

[5] = test system: Staphylococcus epidermidis; experiment: Bactericidal activity against Staphylococcus epidermidis ATCC 12228 measured after 18 hrs by CLSI broth dilution method; type: functional; details: ATCC 12228, 18 h; outline: as §4
Enterococcus faecalis = experiment: Antibacterial activity against Enterococcus faecalis ATCC 29212 assessed as diameter of zone inhibition measured after 18 hrs by CLSI disc diffusion method; type: functional; outline: as §1
Escherichia coli = experiment: Antibacterial activity against Escherichia coli ATCC 25922 measured after 18 hrs by CLSI broth dilution method; type: functional; details: ATCC 25922, 18 h; outline: as §2
Enterobacter cloacae [6] = experiment: Antibacterial activity against Enterobacter cloacae DSM 6234 measured after 18 hrs by CLSI broth dilution method; type: functional; details: DSM 6234, 18 h; outline: as §2
Burkholderia cepacia = experiment: Antibacterial activity against Burkholderia cepacia ATCC 25416 measured after 18 hrs by CLSI broth dilution method; type: functional; details: ATCC 25416, 18 h; outline: as §2
Enterobacter cloacae [7] = experiment: Antibacterial activity against Enterobacter cloacae DSM 6234 assessed as diameter of zone inhibition measured after 18 hrs by CLSI disc diffusion method; type: functional; outline: as §1
[8] = test system: Stenotrophomonas maltophilia; experiment: Antibacterial activity against Stenotrophomonas maltophilia ATCC 13637 assessed as diameter of zone inhibition measured after 18 hrs by CLSI disc diffusion method; type: functional; outline: as §1
Enterobacter cloacae [9] = experiment: Antibacterial activity against Enterobacter cloacae DSM 6234 assessed as fold reduction of MIC in presence of efflux pump inhibitor PAbetaN incubated for 18 hrs by broth microdilution method; type: functional
Outline: (§5)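 MICs determined with and without PAβN at 50 mg/L in Mueller-Hinton broth containing 1 mM MgSO₄. 2-fold serial dilutions per CLSI. Fold change taken from the paired MICs after 35 °C, 18 h.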

Serratia marcescens [10] = experiment: Antibacterial activity against Serratia marcescens ATCC 13880 assessed as fold reduction of MIC in presence of efflux pump inhibitor PAbetaN incubated for 18 hrs by broth microdilution method; type: functional; outline: as §5
Pseudomonas aeruginosa = experiment: Antibacterial activity against Pseudomonas aeruginosa ATCC 27853 assessed as fold reduction of MIC in presence of efflux pump inhibitor PAbetaN incubated for 18 hrs microdilution method; type: functional; outline: as §5
Acinetobacter baumannii = experiment: Antibacterial activity against Acinetobacter baumannii ATCC 19606 assessed as fold reduction of MIC in presence of efflux pump inhibitor PAbetaN incubated for 18 hrs by broth microdilution method; type: functional; outline: as §5
Klebsiella pneumoniae = details: ATCC 13883

Structure (SMILES) | diameter of the inhibition zone (DIZ) (Staphylococcus aureus [1]) [mm] | MIC (Serratia marcescens [2]) [µg/mL] | diameter of the inhibition zone (DIZ) (Candida tropicalis) | diameter of the inhibition zone (DIZ) (Pichia kudriavzevii) | diameter of the inhibition zone (DIZ) (Saccharomyces cerevisiae) | MIC [3] [µg/mL] | MBC (Staphylococcus aureus [4]) [µg/mL] | MBC [5] [µg/mL] | diameter of the inhibition zone (DIZ) (Enterococcus faecalis) | MIC (Escherichia coli) [µg/mL] | MIC (Enterobacter cloacae [6]) [µg/mL] | MIC (Burkholderia cepacia) [µg/mL] | diameter of the inhibition zone (DIZ) (Enterobacter cloacae [7]) | diameter of the inhibition zone (DIZ) [8] | fold change (FC) (Enterobacter cloacae [9]) | fold change (FC) (Serratia marcescens [10]) | fold change (FC) (Pseudomonas aeruginosa) | fold change (FC) (Acinetobacter baumannii) | DIZ (Klebsiella pneumoniae)
C[Si]1(C)OB(O)c2cc(B(O)O)cc(F)c21 | 18 | > 400 | inactive | inactive | inactive | 50 (≈ 208 µM) | 400 (≈ 1670 µM) | 400 (≈ 1670 µM) | 12 mm | > 400 | > 400 | > 400 | inactive | inactive | 32 | 2 | 2 | 4 | inactive
C[Si]1(C)OB(O)c2cc(F)c(CO)c(F)c21 | 17 | > 400 | inactive | inactive | inactive | 200 (≈ 819 µM) | – | – | inactive | > 400 | > 400 | > 400 | inactive | inactive | 8 | 4 | 4 | 2 | inactive
C[Si]1(C)OB(O)c2ccc(C=O)c(F)c21 | 21 | > 400 | inactive | inactive | inactive | 50 (≈ 223 µM) | 100 (≈ 446 µM) | 100 (≈ 446 µM) | inactive | > 400 | > 400 | > 400 | inactive | inactive | 16 | 16 | 4 | 4 | inactive
C[Si]1(C)OB(O)c2c(C=O)cc(F)c(F)c21 | 21 | > 400 | 11 mm | inactive | 13 mm | 100 (≈ 413 µM) | 100 (≈ 413 µM) | 400 (≈ 1650 µM) | inactive | > 400 | > 400 | > 400 | inactive | inactive | 64 | 2 | 4 | 2 | inactive
C[Si]1(C)OB(O)c2cc(F)c(C=O)c(F)c21 | 21 | > 400 | inactive | inactive | inactive | 100 (≈ 413 µM) | – | – | inactive | > 400 | > 400 | > 400 | inactive | 11 mm | 16 | 4 | 8 | 4 | inactive
